This note sets out measurements from ChEMBL document CHEMBL3856288, “Amidate Prodrugs of Deoxythreosyl Nucleoside Phosphonates as Dual Inhibitors of HIV and HBV Replication” (J Med Chem, 2016).

Structures are written as SMILES.

Data set [1] is described as follows: Chemical stability of the compound in pH 8 phosphate buffer assessed as parent compound remaining at 2 mg after 14 hrs by 31P NMR method. As to conditions: read-out: Stability. The data set is classed as physicochemical. In short, it runs like this: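 Prodrug (2 mg) in 0.2 mL acetone-d6 plus 0.3 mL pH 8 buffer (0.1 M Na2HPO4 adjusted with 0.1 M HCl); in situ 31P NMR (202 MHz) at 37 °C, spectra every 30 min over 14 h; parent remaining followed by diastereomer peak disappearance.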

The nature of data set [2]: Selectivity index, ratio of CC50 for human MT4 cells to EC50 for HIV1 3B infected in human MT4 cells. It is filed as toxicity, cell-based. As to conditions: read-out: Ratio CC50/EC50.
Data set [3] relates to Hepatitis B virus. Put plainly: Antiviral activity against HBV ayw1 infected in human HepG2(2.2.15) cells assessed as reduction in viral replication by measuring intracellular viral DNA copy number after 6 days by real-time qPCR method. The data set is classed as functional, cell-based. As to conditions: ayw1, HepG2 2.2.15, 144 h. In short, it runs like this:
(§1)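 The protocol was the same as the primary HepG2 2.2.15 assay (triplicate dosing, medium plus compound renewed on day 3, 6-day course). At the end, total intracellular DNA was isolated from the cells and HBV DNA copy number was measured by TaqMan qPCR to give EC50/EC90. CC50 came from MTS viability, and SI was taken as CC50/EC50.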
(In general: In qPCR the cycle at which signal appears reflects the starting amount.)

Data set [4] can be described thus: Half life in human liver S9 fraction at 100 uM by HPLC-UV method. The data set is classed as ADME, subcellular. In short, it runs like this:
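Incubation started by adding human liver S9 fraction (4 mg/mL) at 37 °C; aliquots at 0, 10, 20, 30, 60 min quenched in acetonitrile, centrifuged, supernatant analysed by C18 HPLC with UV at 260 nm; parent peak area versus time 0 gave percent remaining and half-life.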

A short description of data set [5]: Drug metabolism in acetone-d6/pH 7.6 Trizma buffer assessed as baker's yeast carboxypeptidase Y-mediated (S)-2-((((3R,5R)-5-(6-amino-9H-purin-9-yl)tetrahydrofuran-3-yloxy)methyl)oxidophosphorylamino)-4-(isopentyloxy)-4-oxobutanoate formation at 1 mg after 3 hrs by RP-HPLC/mass spectra analysis. The data set is classed as ADME. As to conditions: saccharomyces cerevisiae, pH 7.6, 3 h.

Data set [6] deals with Hepatitis B virus. Put plainly: Antiviral activity against HBV ayw1 infected in human HepG2(2.2.15) cells assessed as reduction in viral replication by measuring extracellular viral DNA copy number after 6 days by real-time qPCR method. The conditions noted are these: ayw1, HepG2 2.2.15, 144 h. The data set is classed as functional, cell-based. The essentials: (§2)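 HepG2 2.2.15 cells (stable line carrying two copies of the HBV ayw1 genome) were seeded at 1.5 × 10^4 cells/well in DMEM with 2% FBS and G418. After 16−24 h, compound was added in triplicate, and medium plus compound was renewed on day 3. On day 6, supernatant was Pronase-treated and extracellular HBV DNA was quantified by TaqMan qPCR against an HBV DNA standard curve to give EC50/EC90. Cell viability was read by MTS uptake to give CC50.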

Data set [7] can be described thus: Selectivity ratio of CC50 for human HepG2(2.2.15) cells to EC50 for reduction in HBV ayw1 intracellular DNA copy number. The data set is classed as ADME, cell-based. The conditions noted are these: read-out: Ratio CC50/EC50. In short, it runs like this:
as §1

Data set [8] can be described thus: Antiviral activity against HIV2 ROD infected in human MT4 cells assessed as protection against virus-induced cytopathic effect after 5 days by MTT assay. The data set is classed as functional, cell-based, Human immunodeficiency virus type 2 (ISOLATE ROD). The conditions noted are these: Human immunodeficiency virus 2, MT4, 120 h. In general terms: Cytopathic effects are the visible damage that an infection or toxin causes in cultured cells.

Data set [9] concerns Human immunodeficiency virus 1. Put plainly: Antiviral activity against HIV1 3B infected in human MT4 cells assessed as protection against virus-induced cytopathic effect after 5 days by MTT assay. It is filed as functional, cell-based. The conditions noted are these: Human immunodeficiency virus 1, 3B, MT4, 120 h.
A short description of data set [10]: Half life in human liver microsomes at 0.1 uM in presence of NADPH-regenerating system by HPLC MS/MS method. It is filed as ADME. The essentials:
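Pooled liver microsomes preincubated 10 min at 37 °C with NADPH-regenerating system (1 mM NADP, 5 mM G6P, 1 U/mL G6PDHase) in phosphate buffer pH 7.4, 3 mM MgCl2, 1 mM EDTA; compound added at 0.1 μM final; samples at 0, 15, 30, 45, 60 min quenched in acetonitrile/methanol, analysed by HPLC MS/MS.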
Background: Microsomes from liver hold many membrane-bound enzymes, among them those of drug oxidation.

Data set [11] can be described thus: Cytotoxicity against human MT4 cells assessed as decrease in cell viability after 5 days by MTT assay. It is filed as toxicity, cell-based.
Data set [12] is described as follows: Cytotoxicity against human HepG2(2.2.15) cells assessed as reduction in cell viability by MTS assay. The data set is classed as toxicity, cell-based. In short, it runs like this:
as §2

Data set [13] can be described thus: Selectivity index, ratio of CC50 for human MT4 cells to EC50 for HIV2 ROD infected in human MT4 cells. The data set is classed as toxicity, cell-based. The conditions noted are these: read-out: Ratio CC50/EC50.
Data set [14] can be described thus: Selectivity ratio of CC50 for human HepG2(2.2.15) cells to EC50 for reduction in HBV ayw1 extracellular DNA copy number. The conditions noted are these: read-out: Ratio CC50/EC50. In short, it runs like this: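 HepG2 2.2.15 cells (two HBV ayw1 genome copies), 1.5 × 10^4 cells/well in DMEM with 2% FBS and G418; compound dosed in triplicate and medium renewed on day 3. On day 6, Pronase-treated supernatant HBV DNA measured by TaqMan qPCR against a standard curve, giving EC50. MTS uptake gave CC50, and the ratio was calculated from these.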

Data set [15] can be described thus: Chemical stability of the compound in pH 1 phosphate buffer at 2 mg after 1 to 2 hrs by 31P NMR method. The data set is classed as physicochemical. In short, it runs like this:
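Prodrug (2.0 mg) dissolved in 0.2 mL acetone-d6 plus 0.3 mL pH 1 buffer (equal parts 0.2 M HCl and 0.2 M KCl); in situ 31P NMR (202 MHz) at 37 °C, spectra recorded every 30 min over 14 h, tracking loss of the diastereomer peaks.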

For `CC(C)CCOC(=O)C[C@H](NP(=O)(CO[C@H]1CO[C@@H](n2cnc3c(N)ncnc32)C1)Oc1ccccc1)C(=O)OCCC(C)C` (some centres not stated), the remaining at 14 h in data set [1] was determined as 43%. The selectivity ratio is 792 in data set [2], 8810 in data set [7], 4810 in data set [13] and above 1250 in data set [14]. In addition, the EC50 in the data set on Hepatitis B virus [3] was below 10 nM; in the data set on Hepatitis B virus [6], 10 nM; in data set [8] it was 3.6 nM; in data set [9], 21.6 nM. Also, the results for the EC90 in the data set on Hepatitis B virus [3] and in the data set on Hepatitis B virus [6] were 360 nM and 980 nM, respectively. Further, in data set [4], the half-life at 100 µM is 12.1 min. Moreover, the Drug metabolism result in data set [5] is “Metabolite_Detected”. For the same molecule, in [10], the half-life at 0.1 µM worked out at 8 min. Moreover, the CC50 at 120 h in data set [11] came to 16900 nM. Also, the half-maximal cytotoxic concentration (CC50) in data set [12] was found to be 35200 nM. Also, in data set [15], the Stability entry is reported as “Unstable”.

For orientation: EC50 means the concentration giving half of the maximal effect. One may read the EC90 as the concentration needed for an effect of 90%. In general, half-life refers to the time in which the quantity being followed falls by half. The CC50 is the concentration that lowers cell viability or growth by half.
